Source: ChEMBL document CHEMBL4145684 (J Med Chem, 2018)
pIC50: −log10 of the molar value. Calls of active or inactive are those of the source. No cut-off for these calls is given here.

Assays:
Estrogen receptor [1] = molecular target: T1, Estrogen receptor (Homo sapiens, UniProt P03372); experiment: Induction of ERalpha degradation in human MCF7 cells in phenol red free RPMI medium containing 5% charcoal dextran-treated FBS incubated for 4 hrs by SP1 and anti-ER rabbit monocolnal antibody based in-cell Western assay
T1 sequence (P03372 whole entry): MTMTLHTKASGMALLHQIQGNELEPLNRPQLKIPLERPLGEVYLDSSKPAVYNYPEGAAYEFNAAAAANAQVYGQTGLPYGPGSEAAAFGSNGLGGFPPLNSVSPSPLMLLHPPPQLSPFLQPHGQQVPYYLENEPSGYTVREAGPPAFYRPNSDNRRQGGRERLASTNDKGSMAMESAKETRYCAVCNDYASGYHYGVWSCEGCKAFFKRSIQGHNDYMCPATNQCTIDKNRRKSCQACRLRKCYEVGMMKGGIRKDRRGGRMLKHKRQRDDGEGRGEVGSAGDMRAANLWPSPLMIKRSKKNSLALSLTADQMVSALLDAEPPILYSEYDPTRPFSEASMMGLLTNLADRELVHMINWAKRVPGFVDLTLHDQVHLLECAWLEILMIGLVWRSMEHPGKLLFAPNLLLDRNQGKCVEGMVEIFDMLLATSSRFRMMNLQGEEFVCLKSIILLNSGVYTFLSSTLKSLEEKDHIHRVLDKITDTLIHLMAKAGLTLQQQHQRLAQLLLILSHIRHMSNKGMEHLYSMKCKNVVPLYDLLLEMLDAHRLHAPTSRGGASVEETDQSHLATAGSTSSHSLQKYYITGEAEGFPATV

MCF7 [2] = experiment: Antiproliferative activity against human MCF7 cells assessed as reduction in cell proliferation in RPMI containing 10% FBS incubated for 5 days by Cell-titer-Glo assay; assay type: functional, cell-based; details: MCF7, 120 h
How it was run: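 MCF-7 cells, 640/well in RPMI with 10% FBS and 20 mM HEPES, adhered overnight; 10-point 1:5 dilution series (10–0.000005 µM final) for 5 days. CellTiter-Glo luminescence, cell-free medium background subtracted, percent viability vs untreated cells; n ≥ 3.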

[3] = AUC in mouse at 10 mg/kg, po; assay type: ADME, organism-based; details: in vivo
How it was run: (§1)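 Mouse or rat PK: single intravenous dose 3 mg/kg or oral dose 10 mg/kg, vehicle PEG400/PVP/Tween 80/0.5% CMC in water (9:0.5:0.5:90).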

[4] = Oral bioavailability in Sprague-Dawley rat at 2 mg/kg; assay type: ADME, organism-based; details: in vivo
[5] = Clearance in Sprague-Dawley rat at 1 mg/kg, iv; assay type: ADME, organism-based; details: in vivo
[6] = Clearance in mouse at 3 mg/kg, iv; assay type: ADME, organism-based; details: in vivo; how it was run: as §1
[7] = Half life in mouse at 3 mg/kg, iv; assay type: ADME, organism-based; details: in vivo; how it was run: as §1
[8] = Volume of distribution at steady state in rat at 3 mg/kg, iv; assay type: ADME, organism-based; details: in vivo, read-out: Vdss; how it was run: as §1
[9] = Oral bioavailability in mouse at 10 mg/kg; assay type: ADME, organism-based; details: in vivo; how it was run: as §1
[10] = Volume of distribution at steady state in mouse at 3 mg/kg, iv; assay type: ADME, organism-based; details: in vivo, read-out: Vdss; how it was run: as §1
[11] = Oral bioavailability in rat at 10 mg/kg; assay type: ADME, organism-based; details: in vivo; how it was run: as §1
MCF7 [12] = experiment: Antitumor activity against human MCF7 cells xenografted in nu/nu mouse model of tamoxifen-sensitive breast cancer xenograft implanted with 17beta-estradiol time release pellets assessed as reduction tumor volume at 6 mg/kg, po qd for 4 weeks; assay type: functional, organism-based
[13] = Clearance in rat at 3 mg/kg, iv; assay type: ADME, organism-based; details: in vivo; how it was run: as §1
[14] = Half life in rat at 3 mg/kg, iv; assay type: ADME, organism-based; details: in vivo; how it was run: as §1
[15] = Cmax in mouse at 10 mg/kg, po; assay type: ADME, organism-based; design: dose 10 mg/kg, route oral; details: in vivo; how it was run: as §1
[16] = Cmax in rat at 10 mg/kg, po; assay type: ADME, organism-based; design: dose 10 mg/kg, route oral; details: in vivo; how it was run: as §1
[17] = AUC (0 to infinity) in mouse at 10 mg/kg, po; assay type: ADME, organism-based; design: dose 10 mg/kg, route oral, time infinity; details: in vivo
Rattus norvegicus [18] = experiment: Reduction in uterine wet weight in ethynyl estradiol-stimulated CD-IGS rat at 1 mg/kg, po dosed daily for 3 days by gavage followed 15 mins later by 0.1 mg/kg, po ethynyl estradiol and measured 24 hrs after last dose by immature rat uterine wet weight assay; assay type: functional
How it was run: (§2)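 Female immature CD-IGS rats, 21 days old on arrival; oral gavage of vehicle or compound daily for 3 days, ethynyl estradiol 0.1 mg/kg orally 15 min after each dose. Day 4, 24 h post-dose, plasma taken, then uterus removed and weighed. Reduction = 100 x (VehicleEE – Cpd)/(VehicleEE – Vehicle).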

[19] = AUC (0 to infinity) in rat at 10 mg/kg, po; assay type: ADME, organism-based; design: dose 10 mg/kg, route oral, time infinity; details: in vivo
[20] = AUC in human MCF7 cells xenografted nu/nu mouse implanted with 17beta-estradiol time release pellets dosed orally once daily for 4 weeks; assay type: ADME, organism-based; details: in vivo, po
MCF7 [21] = experiment: Antitumor activity against human MCF7 cells xenografted in nu/nu mouse model of tamoxifen-resistant breast cancer xenograft implanted with 17beta-estradiol time release pellets assessed as reduction tumor volume at 60 mg/kg, po qd for 4 weeks; assay type: functional, organism-based
How it was run: (§3)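 Female nu/nu mice with 0.72 mg 60-day 17β-estradiol pellets bearing MCF-7 tumors, pretreated with oral tamoxifen citrate; at ~150-250 mm3 (mean 200 mm3) randomized, tamoxifen stopped, then dosed daily for 4 weeks; tumor volume (length x width2/2) and body weight twice weekly.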

Estrogen receptor [22] = molecular target: T1, Estrogen receptor; experiment: Binding affinity to ERalpha (unknown origin)
MCF7 [23] = experiment: Antitumor activity against human MCF7 cells xenografted in nu/nu mouse model of tamoxifen-sensitive breast cancer xenograft implanted with 17beta-estradiol time release pellets assessed as reduction tumor volume at 60 mg/kg, po qd for 4 weeks; assay type: functional, organism-based
Rattus norvegicus [24] = experiment: In-vivo agonist activity at ERalpha in CD-IGS rat assessed as increase in uterine wet weight at 60 mg/kg, po dosed daily for 3 days by gavage and measured 24 hrs after last dose by immature rat uterine wet weight assay; assay type: functional, organism-based
How it was run: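 Immature CD-IGS rats given compound orally for 3 days without ethynyl estradiol (agonist mode); on day 4, 24 h after dosing, uterus removed and weighed; wet weight normalized to total body weight.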

Rattus norvegicus [25] = experiment: Reduction in uterine wet weight in ethynyl estradiol-stimulated CD-IGS rat at 60 mg/kg, po dosed daily for 3 days by gavage followed 15 mins later by 0.1 mg/kg, po ethynyl estradiol and measured 24 hrs after last dose by immature rat uterine wet weight assay; assay type: functional; how it was run: as §2
MCF7 [26] = experiment: Antitumor activity against human MCF7 cells xenografted in nu/nu mouse model of tamoxifen-resistant breast cancer xenograft implanted with 17beta-estradiol time release pellets assessed as reduction tumor volume at 120 mg/kg, po qd for 4 weeks; assay type: functional, organism-based; how it was run: as §3

Q: With `CC1=C(c2cccc(O)c2)C(c2ccc(OC[C@H](C)N3CCCCC3)cc2)Oc2ccc(O)cc21` (some centres not stated) as the molecule, how does the pIC50 (Estrogen receptor [1]) read?
A: 9.70

Q: And the pIC50 (MCF7 [2])?
A: 10.00

Q: Which AUC [3] does the source give for `CC1=C(c2ccc(O)cc2)[C@H](c2ccc(OCCN3CCCCC3)cc2)Oc2cc(O)ccc21` [ACOLBIFENE] here?
A: 90 ng·h/mL

Q: With `CC1=C(c2cccc(O)c2)C(c2ccc(OCCN3CCC3)cc2)Oc2ccc(O)cc21` (configuration not stated) as the molecule, how does the pIC50 (Estrogen receptor [1]) read?
A: 9.52

Q: And the pIC50 (MCF7 [2])?
A: 9.70

Q: With `CC1=C(c2cccc(S(C)(=O)=O)c2)C(c2ccc(OC[C@H](C)N3CC[C@@H](C)C3)cc2)Oc2ccc(O)cc21` (some centres not stated) as the molecule, how does the pIC50 (Estrogen receptor [1]) read?
A: 8.85

Q: And the pIC50 (MCF7 [2])?
A: 8.37

Q: With `CC1=C(c2cccc(O)c2)C(c2ccc(OC[C@H](C)N3CCCC3)cc2)Oc2ccc(O)cc21` (some centres not stated) as the molecule, how does the pIC50 (Estrogen receptor [1]) read?
A: 9.40

Q: And the pIC50 (MCF7 [2])?
A: 9.70

Q: Which bioavailability [4] does the source give for `Oc1ccc([C@H]2Sc3ccc(O)cc3O[C@H]2c2ccc(OCCN3CCCCC3)cc2)cc1` here?
A: 0%

Q: And the clearance [5]?
A: 154 mL/min/kg

Q: Which results are given for `CC1=C(c2cccc(O)c2)C(c2ccc(OC[C@H](C)N3CCCCCC3)cc2)Oc2ccc(O)cc21` (some centres not stated)?
A: pIC50 (Estrogen receptor [1]): 9.70; pIC50 (MCF7 [2]): 9.70

Q: With `CC1=C(c2ccc(F)cc2)C(c2ccc(OC[C@H](C)N3CC[C@@H](C)C3)cc2)Oc2ccc(O)cc21` (some centres not stated) as the molecule, how does the clearance [6] read?
A: 30 mL/min/kg

Q: And the half-life [7]?
A: 5.2 h

Q: And the Vd [8]?
A: 12 L/kg

Q: And the bioavailability [9]?
A: 35%

Q: And the Vd [10]?
A: 11 L/kg

Q: What about the bioavailability [11] of the same molecule?
A: 54%

Q: And the Activity (MCF7 [12])?
A: Active

Q: What about the AUC [3] of the same molecule?
A: 2000 ng·h/mL

Q: And the pIC50 (Estrogen receptor [1]; mcf7)?
A: 9.40

Q: What about the clearance [13] of the same molecule?
A: 21 mL/min/kg

Q: What about the half-life [14] of the same molecule?
A: 7.4 h

Q: And the Cmax [15]?
A: 170 ng/mL

Q: And the Cmax [16]?
A: 280 ng/mL

Q: What about the AUC(0-inf) [17] of the same molecule?
A: 2000 ng·h/mL

Q: What about the “inhibition (INH)” value (Rattus norvegicus [18]) of the same molecule?
A: 111%

Q: And the AUC(0-inf) [19]?
A: 4500 ng·h/mL

Q: What about the AUC at 672 h [20] of the same molecule?
A: 36000 ng·h/mL

Q: And the Activity (MCF7 [21])?
A: inactive

Q: What does the source list for `CC1=C(c2cccc(C#N)c2)C(c2ccc(OC[C@H](C)N3CC[C@@H](C)C3)cc2)Oc2ccc(O)cc21` (some centres not stated)?
A: pIC50 (Estrogen receptor [1]): 9.15; pIC50 (MCF7 [2]): 8.59

Q: With `CC1=C(c2cccc(O)c2)C(c2ccc(OC[C@H](C)N3CC[C@@H](C)C3)cc2)Oc2cc(O)ccc21` (some centres not stated) as the molecule, how does the AUC [3] read?
A: 50 ng·h/mL

Q: What about the pIC50 (Estrogen receptor [1]) of the same molecule?
A: 9.70

Q: And the pIC50 (MCF7 [2])?
A: 9.52

Q: Which AUC [3] does the source give for `CC1=C(c2ccccc2)C(c2ccc(OC[C@H](C)N3CC[C@@H](C)C3)cc2)Oc2ccc(O)cc21` (some centres not stated) here?
A: 1000 ng·h/mL

Q: And the pIC50 (Estrogen receptor [1])?
A: 9.40

Q: And the pIC50 (MCF7 [2])?
A: 9.40

Q: With `CC1=C(c2cccc(O)c2)C(c2ccc(OCCN3CC[C@H](C)C3)cc2)Oc2ccc(O)cc21` (some centres not stated) as the molecule, how does the pIC50 (Estrogen receptor [1]) read?
A: 9.70

Q: And the pIC50 (MCF7 [2])?
A: 9.52

Q: Which results are given for `CC1=C(c2cccc(O)c2)[C@@H](c2ccc(OC[C@H](C)N3CC[C@@H](C)C3)cc2)Oc2ccc(O)cc21`?
A: pIC50 (Estrogen receptor [22]): 6.87; pIC50 (Estrogen receptor [1]): 8.01; pIC50 (MCF7 [2]): 7.23

Q: What does the source list for `CC1=C(c2cccc(O)c2)C(c2ccc(OCCN3CCC(C)CC3)cc2)Oc2ccc(O)cc21` (configuration not stated)?
A: pIC50 (Estrogen receptor [1]): 9.70; pIC50 (MCF7 [2]): 9.70

Q: With `CC1=C(c2cccc(O)c2)C(c2ccc(OCCN3CCCCCC3)cc2)Oc2ccc(O)cc21` (configuration not stated) as the molecule, how does the pIC50 (Estrogen receptor [1]) read?
A: 9.70

Q: What about the pIC50 (MCF7 [2]) of the same molecule?
A: 9.70

Q: What does the source list for `CC/C(=C(\c1ccccc1)c1ccc(OCCN(C)C)cc1)c1ccccc1` [TAMOXIFEN]?
A: Activity (MCF7 [23]): Active; Activity (Rattus norvegicus [24]): Active; inhibition (INH) (Rattus norvegicus [25]): 78%; Activity (MCF7 [26]): inactive
